Source: PubChem
DYRK1A inh: rat Dyrk1A kinase inhibitors, primary screen, biochemical, single point, plate reader. ADP-Glo luminescence, NFATc1 peptide. inhibition, % at 12.5 µM. actives 0.43% (n = 310,000)
SR-BI HDL uptake: inhibitors of SR-BI mediated HDL lipid uptake, primary screen, ldlA[mSR-BI] cells, fluorescence, single point; Scavenger receptor class B member 1 (Mus musculus), Q61009; ldlA[mSR-BI] CHO cells, DiI-HDL uptake fluorescence, 3 h; inhibition, % at 12.5 µM; actives 0.96% (n = 320,000);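 active = mean replicate inhibition of at least 70% and a set share of replicates each scoring 70 or more; inconclusive = meets just one of the two criteria; inactive = fails both criteria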
CDK5 p35 inh: inhibitors of human CDK5/p35 kinase, primary screen, biochemical, single concentration | Recombinant CDK5/p35, ADP-Glo luminescence, 60 min | actives 0.01% (n = 330,000) | Cyclin-dependent kinase 5 (Homo sapiens) + Cyclin-dependent kinase 5 activator 1 (Homo … | inhibition, % at 10 µM;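 active = highest replicate inhibition of at least 50% and at least 75% of replicates reaching 50%; inconclusive = only one of the two criteria met; inactive = both criteria failed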
SR-BI uptake up: activators of SR-BI mediated DiI-HDL uptake, primary screen, ldlA[mSR-BI] CHO cells, DiI fluorescence. 3 h; 100 = double the neutral-control signal. activation, % at 12.5 µM. actives 0.096% (n = 320,000). AID 504775, 2011;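 active = mean replicate activation of at least 60% and every replicate at or above 60%; inconclusive = mean or all-replicate condition met, but not both; inactive = mean below 60% and not all replicates reaching 60%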
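material = CHO ldlA[mSR-BI] cells | medium = Ham's F12 with 0.5% BSA, HEPES 25 mM, pH 7.4 | reagent = fluorescent DiI-HDL, 10 µg/mL final | compound dosing = single-point compound dose | incubation = 3 h, 37 °C | measured by = bottom-read fluorescence, 550/595 nm | measure = HDL uptake via cellular fluorescence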
NSD2 inh: NSD2 histone methyltransferase inhibitors, primary screen, biochemical, AlphaScreen, single concentration, set 2 | Histone-lysine N-methyltransferase NSD2 (Homo sapiens), O96028 | AID 743445, 2014 | actives 0.54% (n = 310,000) | NSD2 peptide methylation, 120 min | inhibition, % at 12.5 µM
Target sequence (O96028 whole entry, looked up): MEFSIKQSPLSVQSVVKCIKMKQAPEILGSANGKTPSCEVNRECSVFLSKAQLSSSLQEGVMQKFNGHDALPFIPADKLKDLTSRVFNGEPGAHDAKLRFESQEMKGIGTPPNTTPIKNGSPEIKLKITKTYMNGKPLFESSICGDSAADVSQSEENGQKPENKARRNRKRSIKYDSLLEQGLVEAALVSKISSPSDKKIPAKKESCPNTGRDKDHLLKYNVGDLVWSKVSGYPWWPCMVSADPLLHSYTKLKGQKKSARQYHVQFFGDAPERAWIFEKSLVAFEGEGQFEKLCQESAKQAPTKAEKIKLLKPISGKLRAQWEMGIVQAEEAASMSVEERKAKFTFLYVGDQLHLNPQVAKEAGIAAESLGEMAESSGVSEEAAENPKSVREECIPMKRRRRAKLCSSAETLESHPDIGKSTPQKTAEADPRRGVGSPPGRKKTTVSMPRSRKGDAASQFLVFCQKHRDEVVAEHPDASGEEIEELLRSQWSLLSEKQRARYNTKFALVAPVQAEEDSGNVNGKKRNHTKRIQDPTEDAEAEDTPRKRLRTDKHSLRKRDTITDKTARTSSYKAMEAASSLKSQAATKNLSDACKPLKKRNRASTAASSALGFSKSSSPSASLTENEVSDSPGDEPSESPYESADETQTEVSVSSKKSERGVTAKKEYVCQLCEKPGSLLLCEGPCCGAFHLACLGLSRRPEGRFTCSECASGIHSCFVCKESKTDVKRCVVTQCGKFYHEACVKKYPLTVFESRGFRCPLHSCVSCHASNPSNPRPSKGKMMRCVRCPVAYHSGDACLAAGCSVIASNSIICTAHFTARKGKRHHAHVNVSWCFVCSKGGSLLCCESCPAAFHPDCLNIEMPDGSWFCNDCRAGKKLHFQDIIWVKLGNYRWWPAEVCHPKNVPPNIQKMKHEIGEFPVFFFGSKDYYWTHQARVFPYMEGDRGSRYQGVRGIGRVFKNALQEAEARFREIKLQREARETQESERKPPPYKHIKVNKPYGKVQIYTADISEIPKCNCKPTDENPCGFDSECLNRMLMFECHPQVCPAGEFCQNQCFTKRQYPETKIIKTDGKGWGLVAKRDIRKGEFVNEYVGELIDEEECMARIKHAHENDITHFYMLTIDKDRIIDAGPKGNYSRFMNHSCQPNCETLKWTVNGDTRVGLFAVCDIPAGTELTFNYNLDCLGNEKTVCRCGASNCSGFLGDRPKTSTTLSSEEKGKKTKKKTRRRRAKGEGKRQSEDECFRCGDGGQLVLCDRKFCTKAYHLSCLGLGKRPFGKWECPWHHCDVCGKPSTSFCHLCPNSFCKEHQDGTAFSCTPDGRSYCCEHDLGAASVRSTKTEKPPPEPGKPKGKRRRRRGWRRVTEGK
dFosB act-1: activators of delta FosB homodimer, primary screen, biochemical, fluorescence polarization, TAMRA-CDK5 oligo, single point. AID 493131, 2011. purified delta FosB; percent of positive-control signal above neutral wells. Protein FosB (Mus musculus), P13346. activation, % at 25 µM. actives 0.99% (n = 340,000);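 active = mean activation above about 17%, with every replicate also reaching it, limit read from the data, passing the limit was not always enough; inconclusive = only one of the two conditions met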
dFosB act-2: activators of mouse delta FosB DNA binding, confirmation, biochemical, fluorescence polarization, TAMRA-CDK5 oligo, cherry-picked samples; shares compounds with dFosB act-1; purified delta FosB; normalised: neutral wells 0, positive control 100; activation, % at 24.9 µM; 2,400 tested, under 10 active; AID 588690, 2011;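 active = highest replicate activation at or above 34% and every replicate reaching that threshold; inconclusive = meets only one of the two criteria; inactive = meets neither criterion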;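 also: higher polarization means more probe DNA bound by delta FosB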
Of the large screens only hits and unclear results are named; the others gave an inactive call (follow-up assays come after a bar, where shown). In the library only some 2.5% were active in any assay of this set; here they are far more common. Rule as the data show it, unless noted: active = inhibition above about 50%; inactive = the rest.

CC(/C=C1\SC(=O)N(CC(=O)Nc2ccc(O)cc2)C1=O)=C\c1ccccc1	none
COc1ccccc1N(C)S(=O)(=O)c1ccc(C(=O)OCC(=O)Nc2ccc(C(N)=O)cc2)cc1	dFosB act-1 66 (no result: DYRK1A inh) | dFosB act-2 inactive
Cc1ccc(NC(=O)Cn2nnc(C(=O)Nc3ccc(C)c(C)c3)c2N)cc1	dFosB act-1 119.5 | dFosB act-2 inactive
CC(C)CNC(=O)OCc1cn(Cc2ccc(Cl)cc2)nn1	none (no result: DYRK1A inh, SR-BI HDL uptake, CDK5 p35 inh, SR-BI uptake up, dFosB act-1)
COc1cc(/C=C/c2nc(-c3ccccc3O)n[nH]2)cc(OC)c1OC	dFosB act-1 inconclusive
O=C(OCc1nnc(-c2ccc([N+](=O)[O-])cc2)o1)C1CCN(C(=O)c2ccc(F)cc2)CC1	none
C=CCN(CC(=O)NC1CC1)S(=O)(=O)c1cccc(C(F)(F)F)c1	none
CC1=NN(C(=O)c2csc(C)c2)C(O)(C(F)(F)F)C1 (stereo unspecified)	none
O=c1cc(-c2ccccc2)cc(-c2ccccc2)n1O	none (no result: NSD2 inh)
Cc1cc(C)c(NS(=O)(=O)c2ccc(NC(=O)c3cccs3)cc2)c(C)c1	dFosB act-1 26 | dFosB act-2 inactive
CCOc1ccc(NC(=O)CNC(=O)c2nn(-c3ccc(OC)c(OC)c3)c(=O)c3ccccc23)cc1	dFosB act-1 76 | dFosB act-2 inactive
CC(C)c1ccc(NC(=O)c2cc(-c3cc(F)ccc3OCC3CCCO3)n[nH]2)cc1 (stereo unspecified)	none (no result: DYRK1A inh, SR-BI HDL uptake, CDK5 p35 inh, SR-BI uptake up, dFosB act-1)
COc1ccc(NC(=O)c2cccnn2)cc1	none
Cn1nnc(NC(=S)NC(=O)c2ccc(-c3ccc(Br)cc3)o2)n1	dFosB act-1 32.8 | dFosB act-2 inactive
Cc1c(NC(=O)c2cc3c(s2)-c2ccccc2OC3)cccc1[N+](=O)[O-]	none
COCCN(C(=O)c1c(C)noc1C)c1c(N)n(CC(C)C)c(=O)[nH]c1=O	none
COc1cccc(C(=O)NCc2nnc(SCC(=O)Nc3nccs3)n2-c2ccccc2)c1	dFosB act-1 28.0 (no result: NSD2 inh) | dFosB act-2 inactive
O=[N+]([O-])c1cc(C=NN2CCN(Cc3ccccc3Cl)CC2)ccc1Cl	none (no result: DYRK1A inh, SR-BI HDL uptake, CDK5 p35 inh, SR-BI uptake up, dFosB act-1)
O=C(N/N=C/c1ccc(F)cc1)c1cc(-c2ccccn2)nc2ccccc12	none
Cc1ccc(S(=O)(=O)N2CCCCC2)cc1NC(=O)c1c(-c2ccccc2)noc1C	dFosB act-1 18 (no result: DYRK1A inh) | dFosB act-2 inactive
Cc1ccc(NC(=O)c2nnn(CC(=O)Nc3ccc4c(c3)OCO4)c2N)cc1C	dFosB act-1 45.9 | dFosB act-2 inactive
CCn1nc(NC(=O)c2ccccn2)c2cc3cc(C)ccc3nc21	dFosB act-1 20.8 | dFosB act-2 inactive
Cc1c(NC(=S)NC(=O)c2ccccc2Br)c(=O)n(-c2ccccc2)n1C	none
Cc1c(C#N)c2ccccc2n1CC(=O)NC(C)c1ccccc1 (stereo unspecified)	none
CC(=O)c1nn(-c2cccc(Br)c2)cc1C(=O)c1ccc(Cl)cc1	dFosB act-1 28 | dFosB act-2 inactive
Cc1nn2c(COc3ccc(NC(=O)c4ccccc4Cl)cc3)nnc2c2ccccc12	dFosB act-1 26 | dFosB act-2 inactive
NNC(=O)c1oc2nc(-c3ccco3)cc(-c3ccco3)c2c1N	none (no result: DYRK1A inh, SR-BI HDL uptake, CDK5 p35 inh, SR-BI uptake up, dFosB act-1)
O=C(Cn1cc(C(=O)C2CC2)c2ccccc21)NCc1ccc2c(c1)OCO2	dFosB act-1 22 (no result: NSD2 inh) | dFosB act-2 inactive
N#C/C(=C\c1ccc[nH]1)C(=O)Nc1ccccc1Cl	dFosB act-1 66 | dFosB act-2 inactive
COc1ccc(S(=O)(=O)N2CCC(C(=O)N[C@@H](C)C(=O)NC3CCCC3)CC2)cc1	dFosB act-1 20.2 | dFosB act-2 inactive
Cc1cccc(NC(=O)Cn2c(C)c(C#N)c3ccccc32)c1C	dFosB act-1 31.7 | dFosB act-2 inactive
COc1cccc(CNC(=O)C2CCC(CNc3nc(=S)[nH]c4ccccc34)CC2)c1 (stereo unspecified)	dFosB act-1 37.5 (no result: NSD2 inh) | dFosB act-2 inactive
COc1ccc(S(=O)(=O)N2CCN(C)CC2)cc1NC(=O)c1ccccc1C	none (no result: SR-BI HDL uptake, SR-BI uptake up)
O=C(CCc1ccccc1)N=C1SC2CS(=O)(=O)CC2N1c1ccccc1F (stereo unspecified)	none
O=C(NCC1CCCCC1)c1cccc(S(=O)(=O)NCc2cccnc2)c1	none (no result: DYRK1A inh)
COc1ccc(NC(=O)Cn2nnc(C(=O)Nc3ccc(F)c(Cl)c3)c2N)cc1OC	dFosB act-1 22.9 | dFosB act-2 inactive
C=CCn1c(=O)c2ccc(C(=O)NCc3ccccc3)cc2n(Cc2cccc(Cl)c2)c1=O	dFosB act-1 42 (no result: NSD2 inh) | dFosB act-2 inactive
CCOc1cc(/C=N/NC(=O)c2nnn(-c3nonc3N)c2C)ccc1OCc1ccc(C)cc1	none (no result: DYRK1A inh, SR-BI HDL uptake, CDK5 p35 inh, SR-BI uptake up, dFosB act-1)
O=C(Nc1ccccc1)N1CCCC(CNS(=O)(=O)Cc2ccccc2)C1 (stereo unspecified)	none
COc1ccc(OC)c(NC(=O)CCNC(=O)Cn2cnc3ccccc3c2=O)c1	none (no result: DYRK1A inh)
COc1cc(-n2c(=O)c3ccccc3n(Cc3cccc(C)c3)c2=O)cc(OC)c1OC	dFosB act-1 53 | dFosB act-2 inactive
CC(C)(C)S(=O)N1Cc2cc(CO)cc(-c3ccccc3)c2[C@@H]1CCO (stereo partly specified)	none (no result: DYRK1A inh, SR-BI HDL uptake, SR-BI uptake up, NSD2 inh)
COc1ccc(N(CC(=O)NC2CCCC2)C(=O)Cn2nnc(-c3ccc(C)o3)n2)cc1	none (no result: SR-BI HDL uptake, SR-BI uptake up)
O=C(Nc1ccc(Cl)cc1)Nc1nc(-c2sccc2Br)cs1	dFosB act-1 27 | dFosB act-2 inactive
COc1cc(NC(=O)COC(=O)CO/N=C(\C)c2ccc3c(c2)OCO3)cc(OC)c1OC	none
O=C(COc1ccc(Cl)cc1Cl)Nc1ccc(-c2ccc(N3CCOCC3)nn2)cc1	dFosB act-1 41.9 | dFosB act-2 inactive
